# Residue numbers refer to the chain shown, from its start.
# Legend:
# Conditions in all cases: stereoisomer not certain
# [1] = target: T1, OR2J2 (Homo sapiens) (UniProt O76002)
# T1 sequence (whole entry): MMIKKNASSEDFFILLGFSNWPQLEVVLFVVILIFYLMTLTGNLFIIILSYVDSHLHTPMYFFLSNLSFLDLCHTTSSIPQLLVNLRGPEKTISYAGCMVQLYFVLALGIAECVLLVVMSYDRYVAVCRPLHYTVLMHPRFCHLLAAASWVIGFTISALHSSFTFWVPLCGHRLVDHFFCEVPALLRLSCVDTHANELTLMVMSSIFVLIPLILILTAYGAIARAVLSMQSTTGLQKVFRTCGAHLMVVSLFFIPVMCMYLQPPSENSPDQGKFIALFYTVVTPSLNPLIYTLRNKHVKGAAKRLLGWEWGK
# Outline: (§1)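 Values were gathered from published papers (main text and supplementary material), with extra details requested from the original authors when needed, and checked for typos and inconsistencies. Each receptor–molecule pair is called responsive (active) if the original authors judged the measured signal statistically different from baseline, and non-responsive (inactive) otherwise. Assay methods varied by source, often transient mammalian cell-line luciferase assays. Recorded details include cell line, G-protein, co-transfected protein and tags.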
# [2] = test system: T2, OR2H2
# T2 sequence (whole entry): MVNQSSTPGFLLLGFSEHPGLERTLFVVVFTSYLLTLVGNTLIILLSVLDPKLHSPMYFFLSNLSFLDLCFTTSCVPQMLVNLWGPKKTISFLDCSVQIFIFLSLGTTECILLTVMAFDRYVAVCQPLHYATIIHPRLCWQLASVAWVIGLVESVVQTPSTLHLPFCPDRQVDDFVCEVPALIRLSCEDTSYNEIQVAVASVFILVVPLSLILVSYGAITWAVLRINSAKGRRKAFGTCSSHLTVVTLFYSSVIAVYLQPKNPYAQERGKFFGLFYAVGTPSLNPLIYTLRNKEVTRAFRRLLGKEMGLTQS
# Outline: as §1
# [3] = target: T3, OR2J1 (Homo sapiens) (UniProt Q9GZK6)
# T3 sequence (whole entry): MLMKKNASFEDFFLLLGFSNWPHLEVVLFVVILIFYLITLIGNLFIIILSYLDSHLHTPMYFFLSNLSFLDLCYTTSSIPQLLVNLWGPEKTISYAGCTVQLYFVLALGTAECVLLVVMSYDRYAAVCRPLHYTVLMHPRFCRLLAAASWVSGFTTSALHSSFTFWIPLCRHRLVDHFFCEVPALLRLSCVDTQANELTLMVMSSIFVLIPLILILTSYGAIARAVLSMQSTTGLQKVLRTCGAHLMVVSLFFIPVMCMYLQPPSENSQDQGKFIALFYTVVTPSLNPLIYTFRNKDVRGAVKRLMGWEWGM
# Outline: as §1
# [4] = test system: T4, OR2J1 L14I V182A
# T4 sequence (whole entry): T3 sequence (whole entry) with L14I, V182A
# Outline: as §1
# [5] = test system: T5, OR2J2
# T5 sequence (whole entry): T1 sequence (whole entry) with H74Y, A111T, A146V, A218T
# Outline: as §1
# [6] = target: T6, OR2J3 (Homo sapiens) (UniProt O76001)
# T6 sequence (whole entry): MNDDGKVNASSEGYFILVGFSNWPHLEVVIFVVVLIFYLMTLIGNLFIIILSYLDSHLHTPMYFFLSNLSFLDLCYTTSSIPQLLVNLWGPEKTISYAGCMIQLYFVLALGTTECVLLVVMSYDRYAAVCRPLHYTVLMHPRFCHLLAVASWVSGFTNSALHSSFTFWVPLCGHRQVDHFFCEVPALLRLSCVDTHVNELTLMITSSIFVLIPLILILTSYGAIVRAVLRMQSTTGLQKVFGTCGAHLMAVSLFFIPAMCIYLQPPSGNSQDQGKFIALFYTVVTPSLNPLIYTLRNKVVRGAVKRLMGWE
# Outline: as §1
# [7] = test system: T7, OR2J3
# T7 sequence (whole entry): T6 sequence (whole entry) with V228I, I261M
# Outline: as §1
# [8] = target: T8, OR2K2 (Homo sapiens) (UniProt Q8NGT1)
# T8 sequence (whole entry): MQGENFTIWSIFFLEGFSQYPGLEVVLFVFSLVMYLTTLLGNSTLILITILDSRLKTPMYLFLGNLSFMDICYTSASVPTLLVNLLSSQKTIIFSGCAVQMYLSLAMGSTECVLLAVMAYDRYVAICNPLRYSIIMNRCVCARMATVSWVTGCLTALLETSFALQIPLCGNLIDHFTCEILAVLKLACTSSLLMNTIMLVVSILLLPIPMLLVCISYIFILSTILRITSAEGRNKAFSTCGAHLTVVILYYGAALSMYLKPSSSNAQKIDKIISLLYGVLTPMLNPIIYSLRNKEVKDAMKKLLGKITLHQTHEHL
# Outline: as §1
# [9] = target: T9, OR2L13 (Homo sapiens) (UniProt Q8N349)
# T9 sequence (whole entry): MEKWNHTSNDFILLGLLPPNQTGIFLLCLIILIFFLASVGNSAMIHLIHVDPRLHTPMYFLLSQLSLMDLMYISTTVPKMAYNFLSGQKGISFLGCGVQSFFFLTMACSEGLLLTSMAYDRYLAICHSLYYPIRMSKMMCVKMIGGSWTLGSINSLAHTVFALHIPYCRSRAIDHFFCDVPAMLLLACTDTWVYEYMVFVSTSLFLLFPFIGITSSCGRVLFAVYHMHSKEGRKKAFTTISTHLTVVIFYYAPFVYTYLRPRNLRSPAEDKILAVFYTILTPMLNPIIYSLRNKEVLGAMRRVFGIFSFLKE
# Outline: as §1
# [10] = target: T10, OR2L2 (Homo sapiens) (UniProt Q8NH16)
# T10 sequence (whole entry): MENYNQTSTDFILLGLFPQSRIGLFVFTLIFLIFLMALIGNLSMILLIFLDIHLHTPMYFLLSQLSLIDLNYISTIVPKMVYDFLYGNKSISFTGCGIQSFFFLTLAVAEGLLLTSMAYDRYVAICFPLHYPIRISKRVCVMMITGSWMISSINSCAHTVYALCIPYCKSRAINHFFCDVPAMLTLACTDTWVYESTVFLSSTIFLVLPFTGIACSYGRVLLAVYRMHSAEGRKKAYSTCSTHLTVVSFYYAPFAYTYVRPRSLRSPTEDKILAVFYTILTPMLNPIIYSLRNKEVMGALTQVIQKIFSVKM
# Outline: as §1
# [11] = target: T11, OR2L3 (Homo sapiens) (UniProt Q8NG85)
# T11 sequence (whole entry): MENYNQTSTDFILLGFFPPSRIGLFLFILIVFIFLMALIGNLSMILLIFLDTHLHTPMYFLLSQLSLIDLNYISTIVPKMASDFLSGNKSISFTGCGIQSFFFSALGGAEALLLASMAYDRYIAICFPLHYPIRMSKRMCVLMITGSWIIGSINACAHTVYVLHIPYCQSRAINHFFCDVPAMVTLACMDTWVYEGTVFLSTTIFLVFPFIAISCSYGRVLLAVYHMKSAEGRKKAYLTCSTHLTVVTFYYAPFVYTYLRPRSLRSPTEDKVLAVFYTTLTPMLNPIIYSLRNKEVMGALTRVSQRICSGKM
# Outline: as §1
# [12] = target: T12, OR2L5 (Homo sapiens) (UniProt Q8NG80)
# T12 sequence (whole entry): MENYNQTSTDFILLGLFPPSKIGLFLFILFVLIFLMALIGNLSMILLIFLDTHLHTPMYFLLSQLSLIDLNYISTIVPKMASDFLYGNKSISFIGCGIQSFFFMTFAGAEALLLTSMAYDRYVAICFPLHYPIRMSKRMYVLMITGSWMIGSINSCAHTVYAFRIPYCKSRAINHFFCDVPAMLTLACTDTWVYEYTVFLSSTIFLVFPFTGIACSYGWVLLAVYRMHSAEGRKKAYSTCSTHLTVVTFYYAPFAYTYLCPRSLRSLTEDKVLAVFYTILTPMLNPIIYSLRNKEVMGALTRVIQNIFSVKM
# Outline: as §1
# [13] = target: T13, OR2L8 (Homo sapiens) (UniProt Q8NGY9)
# T13 sequence (whole entry): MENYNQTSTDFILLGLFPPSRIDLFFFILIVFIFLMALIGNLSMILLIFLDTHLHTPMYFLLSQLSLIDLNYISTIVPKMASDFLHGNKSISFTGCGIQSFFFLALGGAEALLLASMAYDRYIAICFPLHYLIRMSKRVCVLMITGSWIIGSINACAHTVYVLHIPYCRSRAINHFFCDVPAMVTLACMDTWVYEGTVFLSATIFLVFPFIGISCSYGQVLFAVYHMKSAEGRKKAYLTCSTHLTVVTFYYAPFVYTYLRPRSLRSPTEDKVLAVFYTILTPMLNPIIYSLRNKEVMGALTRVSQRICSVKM
# Outline: as §1
# [14] = target: T14, OR2M2 (Homo sapiens) (UniProt Q96R28)
# T14 sequence (whole entry): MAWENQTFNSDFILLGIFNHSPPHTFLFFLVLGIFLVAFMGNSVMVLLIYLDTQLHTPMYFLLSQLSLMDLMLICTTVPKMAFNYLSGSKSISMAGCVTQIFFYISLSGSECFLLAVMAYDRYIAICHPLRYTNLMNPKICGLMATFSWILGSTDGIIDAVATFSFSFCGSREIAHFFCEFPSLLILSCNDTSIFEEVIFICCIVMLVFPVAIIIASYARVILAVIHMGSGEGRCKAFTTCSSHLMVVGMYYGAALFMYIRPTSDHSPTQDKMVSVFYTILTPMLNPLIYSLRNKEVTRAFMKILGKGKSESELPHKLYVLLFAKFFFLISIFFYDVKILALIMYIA
# Outline: as §1
# [15] = target: T15, OR2M3 (Homo sapiens) (UniProt Q8NG83)
# T15 sequence (whole entry): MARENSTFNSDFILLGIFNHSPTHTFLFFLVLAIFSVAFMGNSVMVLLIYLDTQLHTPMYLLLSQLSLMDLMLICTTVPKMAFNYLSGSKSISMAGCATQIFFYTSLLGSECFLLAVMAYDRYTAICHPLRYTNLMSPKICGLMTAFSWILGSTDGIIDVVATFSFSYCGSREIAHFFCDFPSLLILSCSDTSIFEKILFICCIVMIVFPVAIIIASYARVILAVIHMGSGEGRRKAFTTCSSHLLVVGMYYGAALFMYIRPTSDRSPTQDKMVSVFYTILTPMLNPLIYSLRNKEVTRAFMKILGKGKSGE
# Outline: as §1
# [16] = test system: OR2J1
# Outline: as §1
# [17] = test system: OR2J1; remark: listed apart in the source
# Outline: as §1
# Target sequence in this assay (as listed by the source): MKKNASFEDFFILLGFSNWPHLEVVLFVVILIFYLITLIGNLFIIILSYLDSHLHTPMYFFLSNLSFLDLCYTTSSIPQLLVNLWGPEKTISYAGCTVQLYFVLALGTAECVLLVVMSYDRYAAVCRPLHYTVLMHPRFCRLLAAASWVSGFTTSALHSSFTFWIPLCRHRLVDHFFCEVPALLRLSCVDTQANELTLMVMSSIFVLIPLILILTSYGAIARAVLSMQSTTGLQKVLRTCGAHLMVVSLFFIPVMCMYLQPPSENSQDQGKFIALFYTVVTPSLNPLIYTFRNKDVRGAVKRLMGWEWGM
compound,measurement,setting,value
CC(C)=CCCC(C)CCO (configuration not stated),odorant receptor agonist call,[1],inactive
CC1=C(O)C(=O)C(C)O1 (configuration not stated),odorant receptor agonist call,[2],inactive
same,odorant receptor agonist call,[3],inactive
same,odorant receptor agonist call,[4],inactive
same,odorant receptor agonist call,[5],inactive
same,odorant receptor agonist call,[6],inactive
same,odorant receptor agonist call,[7],inactive
same,odorant receptor agonist call,[8],inactive
same,odorant receptor agonist call,[9],inactive
same,odorant receptor agonist call,[10],inactive
same,odorant receptor agonist call,[11],inactive
same,odorant receptor agonist call,[12],inactive
same,odorant receptor agonist call,[13],inactive
same,odorant receptor agonist call,[14],inactive
same,odorant receptor agonist call,[15],inactive
CC(=O)Oc1ccccc1,odorant receptor agonist call,[1],inactive
O=c1ccc2ccccc2o1,odorant receptor agonist call,[16],inactive
same,odorant receptor agonist call,[1],active
same,odorant receptor agonist call,[9],inactive
same,odorant receptor agonist call,[15],inactive
O=C(c1ccccc1)c1ccccc1,odorant receptor agonist call,[1],inactive
CCCCOC=O,odorant receptor agonist call,[1],inactive
CCC1OC(C)=C(O)C1=O (configuration not stated),odorant receptor agonist call,[2],inactive
same,odorant receptor agonist call,[3],inactive
same,odorant receptor agonist call,[4],inactive
same,odorant receptor agonist call,[5],inactive
same,odorant receptor agonist call,[6],inactive
same,odorant receptor agonist call,[7],inactive
same,odorant receptor agonist call,[8],inactive
same,odorant receptor agonist call,[9],inactive
same,odorant receptor agonist call,[10],inactive
same,odorant receptor agonist call,[11],inactive
same,odorant receptor agonist call,[12],inactive
same,odorant receptor agonist call,[13],inactive
same,odorant receptor agonist call,[14],inactive
same,odorant receptor agonist call,[15],inactive
CC1=C(O)C(=O)OC1C (configuration not stated),odorant receptor agonist call,[2],inactive
same,odorant receptor agonist call,[3],inactive
same,odorant receptor agonist call,[4],inactive
same,odorant receptor agonist call,[5],inactive
same,odorant receptor agonist call,[6],inactive
same,odorant receptor agonist call,[7],inactive
same,odorant receptor agonist call,[8],inactive
same,odorant receptor agonist call,[9],inactive
same,odorant receptor agonist call,[10],inactive
same,odorant receptor agonist call,[11],inactive
same,odorant receptor agonist call,[12],inactive
same,odorant receptor agonist call,[13],inactive
same,odorant receptor agonist call,[14],inactive
same,odorant receptor agonist call,[15],inactive
O=C1CCOc2ccccc21,odorant receptor agonist call,[1],inactive
CCCC(C)=CC(=O)O,odorant receptor agonist call,[17],inactive
same,odorant receptor agonist call,[16],inactive
CC(CO)CS (configuration not stated),odorant receptor agonist call,[3],inactive
same,odorant receptor agonist call,[1],inactive
same,odorant receptor agonist call,[6],inactive
same,odorant receptor agonist call,[8],inactive
same,odorant receptor agonist call,[9],inactive
same,odorant receptor agonist call,[10],inactive
same,odorant receptor agonist call,[11],inactive
same,odorant receptor agonist call,[12],inactive
same,odorant receptor agonist call,[13],inactive
same,odorant receptor agonist call,[14],inactive
same,odorant receptor agonist call,[15],inactive
CCC(=O)C(=O)CC,odorant receptor agonist call,[1],inactive
CCC1OC(=O)C(O)=C1C (configuration not stated),odorant receptor agonist call,[2],inactive
same,odorant receptor agonist call,[3],inactive
same,odorant receptor agonist call,[4],inactive
same,odorant receptor agonist call,[5],inactive
same,odorant receptor agonist call,[6],inactive
same,odorant receptor agonist call,[7],inactive
same,odorant receptor agonist call,[8],inactive
same,odorant receptor agonist call,[9],inactive
same,odorant receptor agonist call,[10],inactive
same,odorant receptor agonist call,[11],inactive
same,odorant receptor agonist call,[12],inactive
same,odorant receptor agonist call,[13],inactive
same,odorant receptor agonist call,[14],inactive
same,odorant receptor agonist call,[15],inactive
Cc1cnc(C)c(C)n1,odorant receptor agonist call,[2],inactive
same,odorant receptor agonist call,[3],inactive
same,odorant receptor agonist call,[4],inactive
same,odorant receptor agonist call,[5],inactive
same,odorant receptor agonist call,[6],inactive
same,odorant receptor agonist call,[7],inactive
same,odorant receptor agonist call,[8],inactive
same,odorant receptor agonist call,[9],inactive
same,odorant receptor agonist call,[10],inactive
same,odorant receptor agonist call,[11],inactive
same,odorant receptor agonist call,[12],inactive
same,odorant receptor agonist call,[13],inactive
same,odorant receptor agonist call,[14],inactive
same,odorant receptor agonist call,[15],inactive
CCCCCCCCC(=O)O,odorant receptor agonist call,[1],inactive
CCCCCC(S)C(C)CO (configuration not stated),odorant receptor agonist call,[3],inactive
same,odorant receptor agonist call,[1],inactive
same,odorant receptor agonist call,[6],inactive
same,odorant receptor agonist call,[8],inactive
same,odorant receptor agonist call,[9],inactive
same,odorant receptor agonist call,[10],inactive
same,odorant receptor agonist call,[11],inactive
same,odorant receptor agonist call,[12],inactive
same,odorant receptor agonist call,[13],inactive
same,odorant receptor agonist call,[14],inactive
same,odorant receptor agonist call,[15],inactive
CCCCCC1=C(C)CCC1=O,odorant receptor agonist call,[1],inactive
CCCCCCCCO,odorant receptor agonist call,[10],inactive

# From the M2OR odorant receptor database
